The list is not random: actives were taken first. Their share in the collection is about 2.5%.
TRPC4 act: opens the mouse TRPC4 cation channel; AID 2237; HEK293 TRPC4beta/mu-opioid, Fluo4 calcium fluorescence; hits give high values; actives 0.49% (n = 310,000); Q9QUQ5; B-score at 10 µM;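 active means B-score above 5 SD of library B-scores, and initial fluorescence ratio not above library mean plus 5 SD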;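 further: positive B-score marks a calcium rise read as TRPC4 activation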
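system = HEK293 cells stably co-expressing mouse TRPC4beta and mu-opioid receptor | schedule = Fluo4 dye loading 45 min at room temperature, 110 s recording | measure = B-scored integrated calcium fluorescence ratio | signal = Fluo4 calcium-sensitive dye fluorescence, kinetic, 1 Hz baseline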
TRPC6 activator: mouse TRPC6 channel activation; Q61143; B-score at 10 µM; actives 0.13% (n = 310,000); HEK293-TRPC6 membrane potential dye fluorescence; hits give high values; AID 2550;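 active means B-score of the integrated fluorescence ratio above library mean plus 3 SD, and starting fluorescence ratio within library mean plus 5 SD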;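 further: higher score means more depolarization so channel activation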
TRPC6 inhibitor: inhibitors of mouse TRPC6 channel | Q61143 | HEK293-TRPC6, membrane potential dye, ACh-evoked depolarization; hits give low values | B-score at 10 µM | actives 1.1% (n = 310,000) | AID 2553;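 active means B-score under library mean minus 3 SD, initial fluorescence not abnormally high, positive integrated signal ratio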;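 further: B-score derived from integrated fluorescence ratio over the kinetic read; more negative B-score means stronger inhibition of depolarization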
TRPC4 inh: blocks the mouse TRPC4 cation channel | HEK293 TRPC4beta/mu-opioid, DAMGO-evoked Fluo4 calcium flux; hits give low values | B-score at 10 µM | actives 0.39% (n = 300,000) | AID 2247;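 active means B-score over 3 SD under the library average, no early fluorescence shift, positive overall ratio signal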
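material = TRPC4beta/mu-opioid receptor HEK293 cell line | probe or stimulus = sequential submaximal and maximal DAMGO stimulation | compound dosing = one concentration per compound | measured by = Fluo4 Ca2+ flux fluorescence | evaluation = integrated fluorescence ratio relative to baseline, converted to per-well B score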
TRPC4 PAM: allosterically enhances the mouse TRPC4 cation channel; B-score at 10 µM; HEK293 TRPC4beta/mu-opioid, DAMGO EC20, Fluo-4 Ca2+ flux; hits give high values; actives 0.42% (n = 310,000); Q9QUQ5;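 active means B-score of calcium response area above 5 SD of library B-scores, with initial fluorescence ratio within 5 SD of library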;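 further: B-score of integrated fluorescence ratio over time as area under calcium response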
DSG3 Ab inh: inhibitors of pemphigus antibody binding to human desmoglein-3; binding (percent of control), % at 10 µM; DSG3-coupled beads, scFv-anti-DSG3-GFP binding, flow cytometry; hits give low values; P32926; actives 0.48% (n = 310,000);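 active means binding more than 3 SD below its plate's average and above zero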;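 further: hits lower antibody fragment binding to DSG3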
Target sequence (P32926 whole entry, looked up, the tested form may be a part): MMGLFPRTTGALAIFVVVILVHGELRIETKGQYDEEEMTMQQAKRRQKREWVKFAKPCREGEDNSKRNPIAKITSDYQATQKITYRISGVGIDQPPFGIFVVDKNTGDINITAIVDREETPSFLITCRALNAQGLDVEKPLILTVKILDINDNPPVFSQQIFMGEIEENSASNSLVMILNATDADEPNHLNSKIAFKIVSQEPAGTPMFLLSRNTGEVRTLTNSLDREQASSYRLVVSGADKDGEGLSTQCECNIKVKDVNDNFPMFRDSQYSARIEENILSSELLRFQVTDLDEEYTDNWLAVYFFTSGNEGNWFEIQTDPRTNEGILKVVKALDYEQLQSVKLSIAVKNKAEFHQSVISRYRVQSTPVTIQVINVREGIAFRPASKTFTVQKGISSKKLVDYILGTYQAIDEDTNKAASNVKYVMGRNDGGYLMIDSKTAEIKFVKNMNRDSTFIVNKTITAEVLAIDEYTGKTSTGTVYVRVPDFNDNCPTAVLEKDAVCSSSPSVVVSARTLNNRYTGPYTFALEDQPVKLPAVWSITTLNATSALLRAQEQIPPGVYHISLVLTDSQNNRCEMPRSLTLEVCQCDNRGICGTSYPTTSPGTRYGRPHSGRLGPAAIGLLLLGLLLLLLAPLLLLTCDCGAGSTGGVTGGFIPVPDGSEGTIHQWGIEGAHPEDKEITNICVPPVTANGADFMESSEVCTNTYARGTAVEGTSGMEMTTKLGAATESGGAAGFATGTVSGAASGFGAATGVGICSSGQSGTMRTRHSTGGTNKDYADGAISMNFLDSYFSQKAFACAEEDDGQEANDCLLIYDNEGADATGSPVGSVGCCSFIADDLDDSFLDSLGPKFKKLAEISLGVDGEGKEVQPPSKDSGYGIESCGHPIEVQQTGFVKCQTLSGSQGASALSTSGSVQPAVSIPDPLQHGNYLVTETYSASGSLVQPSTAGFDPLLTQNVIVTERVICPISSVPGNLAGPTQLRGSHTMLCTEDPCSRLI
TRPC4 spec 2: second check of whether TRPC6 inhibitors also affect mouse TRPC4. shares compounds with TRPC6 inhibitor. HEK293 TRPC4/MOR, membrane potential dye fluorescence; channel activated by saturating DAMGO dose. inhibition, % at 10 µM. actives 42% (n = 920). AID 2776;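 active means compounds whose fluorescence signal differed from control wells by over 3 SD, either direction, in both duplicate plates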
TRPC4 spec: tests whether TRPC6 inhibitors also affect mouse TRPC4; actives 61% (n = 920); AID 2777; shares compounds with TRPC6 inhibitor; activity change, negative = inhibition, % at 10 µM; HEK293 TRPC4/mu-opioid, membrane potential fluorescence;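 active means rise or fall in signal beyond 3 SD of buffer-only wells in both replicate plates, either sign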;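 further: integrated kinetic ratio of fluorescence range over baseline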
HEK293 MPD ctr 2-1: second counter-screen for TRPC6 inhibitors: parental HEK293 cells; shares compounds with TRPC6 inhibitor; parental HEK293 membrane potential dye fluorescence; maximal acetylcholine challenge after compound addition; signal change vs control, % at 10 µM; actives 31% (n = 920);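 active means membrane potential signal moving either way by over 3 SD of the maximum-effect control, in both duplicate plates, meaning non-specific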
HEK293 MPD ctr-1: parental HEK293 nonspecific activity of TRPC6 inhibitors; actives 60% (n = 920); shares compounds with TRPC6 inhibitor; parental HEK293 membrane potential dye fluorescence; membrane potential signal change, % at 10 µM;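 active means membrane potential signal shifting up or down by more than 3 SD of buffer-only wells, on both duplicate plates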
HEK293 MPD ctr-2: parental HEK293 nonspecific activity of TRPC6 modulators. actives 51% (n = 2,400). shares compounds with TRPC6 inhibitor. membrane potential dye fluorescence. membrane potential signal change, % at 10 µM. AID 488924;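 active means membrane potential signal moves up or down beyond 5 SD from buffer-only wells, on both duplicate plates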
HEK293 MPD ctr 2-2: parental HEK293 nonspecific activity of TRPC6 modulators, second screen | AID 488926 | membrane potential dye fluorescence; after compound, maximal acetylcholine stimulation | shares compounds with TRPC6 inhibitor | actives 14% (n = 2,400) | inhibition, % at 10 µM;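 active means membrane potential signal drops by more than 5 SD from the mean control signal, in both duplicate plates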;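 further: plate controls were acetylcholine ECmax control wells for no effect and buffer only wells for full effect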
TRPC4 ctr mod: selectivity of TRPC6 modulators against mouse TRPC4; shares compounds with TRPC6 inhibitor; HEK293 TRPC4/mu-opioid, membrane potential fluorescence; percent change from control (negative = decrease, positive = increase), % at 10 µM; actives 69% (n = 2,400); AID 488927;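 active means membrane potential signal moved up or down beyond 5 SD of buffer control wells, in both duplicate plates, actives on both sides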;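 further: plate controls were assay buffer wells for no effect and DAMGO maximal-effect wells for full effect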
TRPC4/MOR inh 2: second check of whether TRPC6 modulators also affect mouse TRPC4 | shares compounds with TRPC6 inhibitor | inhibition, % at 10 µM | HEK293 TRPC4/mu-opioid, membrane potential dye fluorescence; stimulated with maximal-effect DAMGO | actives 55% (n = 2,400);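 active means drop in membrane potential signal beyond 5 SD of the control wells in both duplicate plates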;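 further: TRPC4 counter screen for TRPC6 hits run under conditions tuned for TRPC6 not TRPC4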
TRPC6 block conf: mouse TRPC6 inhibitor confirmation; shares compounds with TRPC6 inhibitor; HEK293-TRPC6, membrane potential dye, ACh-evoked depolarization; inhibition, % at 10 µM; actives 43% (n = 3,300); AID 488960;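 active means fluorescence ratio falls more than 5 SD below the full-stimulation control mean, in both duplicate runs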;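 further: integrated fluorescence ratio of peak minus minimum over baseline after agonist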
TRPC6 act conf: mouse TRPC6 activator confirmation. HEK293-TRPC6 membrane potential dye fluorescence, FDSS. activation, % at 10 µM. actives 11% (n = 2,800). AID 488961. shares compounds with TRPC6 inhibitor;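 active means ratio signal rise beyond 5 SD above unstimulated control wells' mean, seen in both duplicate runs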;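 further: plate controls were buffer EC0 wells for no effect and acetylcholine ECmax response for full effect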
* = called active by the depositor; i = inactive; · = no result shown.

SMILES	TRPC4 act	TRPC6 activator	TRPC6 inhibitor	TRPC4 inh	TRPC4 PAM	DSG3 Ab inh	HEK293 MPD ctr-2	HEK293 MPD ctr 2-2	TRPC4 ctr mod	TRPC4/MOR inh 2	TRPC6 block conf	TRPC6 act conf	others
C[C@H](NC(=O)C1CCN(C(=O)[C@H](Cc2ccccc2)NC(=O)OC(C)(C)C)CC1)C(=O)O	i	i	i	i	i	108	·	·	·	·	·	·
Cc1ccc2nc(Cl)c(/C=N/Nc3nc(C)cc(C)n3)c(=O)n2c1	i	i	-8*	i	i	91	i	i	-24%*	i	i	i
CC1CCCN(S(=O)(=O)c2ccc(S(=O)(=O)N3CCCC3)cc2)C1 (configuration not stated)	i	i	i	i	i	101	·	·	·	·	·	·
CCC(C)n1c(/C=C/c2ccccc2)nc2ccccc21 (configuration not stated)	i	i	-5.1*	i	i	104	106%*	i	16%*	i	i	i
CN1CCC(=C2c3ccccc3Sc3ccccc32)CC1	·	·	·	·	·	118	·	·	·	·	·	·
COC(=O)c1c(NC(=O)C2CCCCC2C(=O)O)sc2c1CCCCC2 (configuration not stated)	i	i	i	i	i	107	·	·	·	·	·	·
Cc1noc(C)c1CSCC(=O)Nc1cc(Cl)ccc1N1CCCCC1	i	i	i	i	i	98	·	·	·	·	·	·
CN(C)CCNc1nc2sc3c(c2c(=O)n1-c1ccc(F)cc1)CCCCC3	i	i	-5.8*	i	i	112	i	i	i	50%*	i	i
Cc1ccc(-c2csc(NC(=O)CSc3nc(C)cc(=O)[nH]3)n2)cc1	i	i	-7.7*	i	i	·	·	·	·	·	i	i	TRPC4 spec 2=i;TRPC4 spec=i;HEK293 MPD ctr 2-1=260%*;HEK293 MPD ctr-1=i
Cc1ccc(-n2cc(CN3CCNC(=O)CC3)c(-c3ccc(F)cc3)n2)cc1	i	i	i	i	i	95	·	·	·	·	·	·
Cc1c(O)c(CN2CCCC2)cc2c3c(c(=O)oc12)CCC3	i	i	-5*	i	i	103	-254%*	i	-46%*	i	i	i
CC[N+](C)(CC)CCC/C(=N/O)C(O)(c1ccccc1)c1ccccc1	i	i	-8.5*	i	i	100	·	·	·	·	71%*	i	TRPC4 spec 2=i;TRPC4 spec=i;HEK293 MPD ctr 2-1=3.5%*;HEK293 MPD ctr-1=i
O=c1[nH]c(SCCOc2ccccc2F)nc2ccccc12	i	i	i	i	i	115	·	·	·	·	·	·
CN(C)c1cc(NC(=O)CN2CCCC2)c2ccccc2n1	i	i	-7.2*	i	i	113	·	·	·	·	i	i	TRPC4 spec 2=66%*;TRPC4 spec=-19%*;HEK293 MPD ctr 2-1=i;HEK293 MPD ctr-1=-324%*
CCOC(=O)c1cnc2ccc(Cl)cc2c1NCCN(C)C	i	i	-6.5*	i	i	110	-104%*	i	-18%*	49%*	46%*	i
COc1ccc(C)cc1NC(=O)c1ccc2c(O)c(S(=O)(=O)c3ccccc3)c(=O)[nH]c2c1	i	i	i	i	i	106	·	·	·	·	·	·
O=C(Nc1c2c(nn1-c1ccc(F)cc1)CSC2)c1ccc(S(=O)(=O)N2CCOCC2)cc1	i	i	-5.6*	i	i	95	i	i	i	i	i	i
CC(=O)c1ccc(OCCCN2CCCCC2)cc1	i	i	-5.1*	i	i	104	i	i	i	i	i	i
CN1CCN(c2nc(-c3cccs3)nc3ccccc23)CC1	i	i	-8.2*	i	i	85	·	·	·	·	69%*	i	TRPC4 spec 2=32%*;TRPC4 spec=-28%*;HEK293 MPD ctr 2-1=i;HEK293 MPD ctr-1=-344%*
O=C(Nc1ccncc1)Nc1ccncc1	i	i	-7.5*	i	i	103	-310%*	70%*	-50%*	38%*	i	i
O=C(Nc1cccc(F)c1)c1cc(S(=O)(=O)N2CCOCC2)cs1	i	i	i	i	i	102	·	·	·	·	·	·
CN(C)CCCN(C(=O)c1ccc(S(=O)(=O)N2CCCCCC2)cc1)c1nc2c(F)cc(F)cc2s1	157*	i	-5.2*	i	i	111	i	i	20%*	103%*	i	i
Cc1cc(C)c2[nH]c(=O)c(CN(Cc3cccnc3)C(=S)NCCCN(C)C)cc2c1	i	i	i	i	i	·	·	·	·	·	·	·
COCCNC(=S)N1CCCC(CO)C1 (configuration not stated)	i	i	i	i	i	96	·	·	·	·	·	·
COC(=O)c1sc(-c2ccccc2)cc1NC(=O)C1CC1	i	i	i	i	i	100	·	·	·	·	·	·
COc1ccc(C2C(C(N)=O)=C(C)Nc3nc(CCCO)nn32)cc1OC (configuration not stated)	i	i	-5.9*	i	i	97	i	i	i	i	i	i
COc1ccc(N2CCN(CC(O)COc3ccc(C)c(C)c3)CC2)cc1 (configuration not stated)	i	i	-6.1*	i	i	100	i	i	i	48%*	i	i
COc1ccc2ccccc2c1CNCc1ccc(C)cc1	i	i	-8*	i	i	112	·	·	·	·	62%*	·	TRPC4 spec 2=50%*;TRPC4 spec=52%*;HEK293 MPD ctr 2-1=i;HEK293 MPD ctr-1=22%*

Screens: PubChem BioAssay, several laboratories
